In PMC6404985 (Cell chemical biology, 2018):
“Also recorded” adds a separate entry of the source.

Assays:
[1] = system: BAF-mediated transcriptional repression (Bmi1-luciferase reporter cell line); experiment: Bmi1-luciferase reporter assay in mouse ESCs; type: cell-based; conditions: for activity in the Bmi1 luciferase reporter assays (in words): follow up library
How it was run: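 Mouse ESC Bmi1-luciferase reporter line: 10,000 cells per 384-well in ESC medium, 24 h at 37 °C/5% CO2, then compound added by 100 nL pin transfer alongside a positive control. Each concentration in triplicate; DMSO tolerated to 0.5%. After 24 h treatment, equilibrated 10 min at room temperature, SteadyGlo added for 10 min, luminescence read. EC50 derived.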

latent HIV-1 [2] = experiment: HIV latency reversal activity of the thiophene hit; type: cell-based
latent HIV-1 [3] = experiment: Second ex vivo model of HIV-1 latency; type: cell-based; conditions: 24 h
How it was run: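 Healthy-donor CD4+ T cells were polarized for 3 days with 10 ng/ml TGF-β, 1 µg/ml α-IL-4 and αCD3/CD28 beads (1:1). Beads removed, then 4 days in 30 IU/ml rIL-2. Spin-infected 90 min at 1200 g, then kept in rIL-2 plus 5 µM saquinavir. Seven days post-infection, treated 24 h with increasing concentrations plus 30 µM raltegravir. Luciferase RLU normalized to total protein.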

[4] = system: human primary CD4+ T cells; experiment: T cell activation markers CD25 and CD69; type: cell-based; conditions: 24 and 72 hours, two healthy donors
latent HIV-1 [5] = experiment: Ex vivo primary CD4+ T cell model of HIV-1 latency; type: cell-based; conditions: 24 h treatment
How it was run: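 Healthy-donor CD4+ T cells (buffy coat, Ficoll, RosetteSep negative selection) were spin-infected 24 h after isolation with HXB2 Env-pseudotyped pNL4.3.Luc.R-E- (1200 g, 2 h). After 18 h, cells were washed and cultured with 5 µM saquinavir. Three days later, treated 24 h with 30 µM raltegravir present. Luciferase read-out normalized to total protein, expressed as fold over untreated; Bliss score for combinations.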

[6] = system: nucleosome occupancy at the HIV-1 5'-LTR; experiment: FAIRE assay in J-Lat 11.1; type: cell-based; conditions: J-Lat 11.1, overnight treatment
[7] = system: BAF target genes p21 and c-MYC; experiment: Biomarker mRNA expression of BAF target genes in CD4+ T cells; type: cell-based, human
How it was run: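 Human CD4+ T cells, healthy donors: three donors isolated by Ficoll and RosetteSep negative selection, treated in duplicate with 3 µM test compound or DMSO for 16 h. HIV+ patient cells: frozen PBMCs rested overnight, CD4+ enriched twice, rested 6 h, 3 million cells treated with 10 µM compound or DMSO. TRIreagent RNA, random-primed cDNA; p21 and c-MYC mRNA vs control; Student's t test.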

latent HIV-1 [8] = experiment: Latency reversal in CD4+ T cells from aviremic HIV-1 infected patients; type: cell-based
ARID1A = experiment: Biotin pulldown from ESC lysates, ARID1A; type: binding, mouse; conditions: 200 µM soluble compound, pulldown with CAM 2–56
How it was run: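 Beads incubated 2 h with cell lysates pre-incubated with DMSO or 200 µM soluble competitor. Beads washed once, boiled in SDS loading buffer, and bound proteins detected by immunoblot.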

HEK293T cells = experiment: Viability assay HEK293T; type: cell-based, human; conditions: 72 h
How it was run: (§1)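 2000 cells/well in 384-well plates, pre-incubated 24 h at 37 °C, 5% CO2. Compound added by pin transfer; mitoxantrone (10 µM final) as cytotoxic positive control. Incubated 72 h, equilibrated 15 min to room temperature. CellTiter-Glo diluted 1:1 with PBS (pH 7.4) added, luminescence read. Run at eight doses as a viability counter-screen.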

HepG2 cells = experiment: Viability assay HepG2; type: cell-based, human; conditions: 72 h
How it was run: as §1

wild type ESCs = experiment: Viability of wild type ESCs; type: cell-based, mouse; conditions: up to 30 µM, 72 h
How it was run: as §1

[9] = system: latent HIV-1 provirus in J-Lat cells; experiment: J-Lat T-cell line models of HIV-1 latency; type: cell-based; conditions: 48 h; higher concentrations than in primary cells
[10] = system: BAF target genes (Bmi1, Ring1, Fgf4); conditions: 30 µM, 18 h
A549 cells = experiment: Viability assay A549; type: cell-based, human; conditions: 72 h
How it was run: as §1

[11] = CD4+ T cells of three patients, 10 µM

CO[C@H]1CN(C)C(=O)c2cc(NC(=O)NC(C)C)ccc2OC[C@H](C)N(Cc2ccccc2)C[C@@H]1C [BRD-K13648511]
activity in the Bmi1 luciferase reporter assays (in words) [1]: low/no activity

C=CCNc1nc(NCc2cccc(OC)c2)c2sc(-c3ccccc3)cc2n1 [MLS003122856]
HIV latency reversal activity (latent HIV-1 [2]): only moderate HIV latency reversal activity

CO[C@H]1CN(C)C(=O)c2cc(NC(=O)OC(C)C)ccc2OC[C@H](C)N(Cc2ccc(-c3ccccn3)cc2)C[C@@H]1C [BRD-K80443127]
activation in second ex vivo model of HIV-1 latency (latent HIV-1 [3]): activation was confirmed
effect on CD25 and CD69 expression (T cell activation) [4]: no effect
transcription of latent HIV-1 in ex vivo infected primary CD4+ T cells (latent HIV-1 [5]): slightly higher activity at low concentrations; also recorded: triggered HIV transcription
chromatin accessibility at the Nuc-1 position of the 5' LTR [6]: increased chromatin accessibility
differential expression of c-MYC and p21 ([7]; CD4+ T cells of healthy donors, 3 µM, 16 hours): consistent with BAF inhibition
C-MYC transcripts levels [7, 11]: significant decrease
p21 transcripts levels [7, 11]: significant decrease
potentiation of prostratin activity (latent HIV-1 [8]; all three patients): significant potentiation
cell associated HIV mRNA after ex vivo treatment alone (latent HIV-1 [8]; in one patient): significant increase
POL copies when co-treated with prostratin (latent HIV-1 [8]; patient 2 and 3, 10 µM with 200 nM prostratin, 24 h): significant increase
cell associated HIV-1 POL after treatment alone (latent HIV-1 [8]; patient 2 and 3, 10 µM, 24 h): did not result in a significant increase
activity in the Bmi1 luciferase reporter assays (in words) [1]: high activity

CCC(CC)Nc1c(Nc2ccc3c(c2)C(=O)N(C)C[C@H](OC)[C@@H](C)CN(Cc2ccc(-c4ccccn4)cc2)[C@@H](C)CO3)c(=O)c1=O [BRD-K04244835]
activity in the Bmi1 luciferase reporter assays (in words) [1]: low/no activity

CO[C@H]1CN(C)C(=O)c2cc(N)ccc2OC[C@H](C)N(Cc2ccc(-c3ccccn3)cc2)C[C@@H]1C [BRD-K25923209]
ARID1A enrichment upon preincubation of lysates with soluble competitor (ARID1A): complete reduction
transcription of latent HIV-1 in ex vivo infected primary CD4+ T cells (latent HIV-1 [5]): triggered HIV transcription
activity in the Bmi1 luciferase reporter assays (in words) [1]: high activity

CO[C@H]1CN(C)C(=O)c2cc(NC(=O)NC(C)C)ccc2OC[C@H](C)N(Cc2ccc(-c3cccnc3)cc2)C[C@@H]1C [BRD-K17257309]
activity in the Bmi1 luciferase reporter assays (in words) [1]: moderate activity

CO[C@H]1CN(C)C(=O)c2cc(NC(=O)NC(C)C)ccc2OC[C@H](C)N(Cc2ccc(-c3ccccn3)cc2)C[C@@H]1C [BRD-K98645985]
toxicity to HEK293T cells (HEK293T cells): no toxicity
toxicity to HepG2 cells (HepG2 cells): no toxicity
toxicity to ESCs (wild type ESCs): no toxicity
transcription of latent HIV-1 in ex vivo infected primary CD4+ T cells (latent HIV-1 [5]): triggered HIV transcription
latency reversal in J-Lat cells [9]: concentration dependent latency reversal
fold decrease in Fgf4 [10]: 3.3 fold
fold increase in Bmi1 [10]: 5 fold
fold increase in Ring1 [10]: 2.6 fold
toxicity to A549 cells (A549 cells): no toxicity
activity in the Bmi1 luciferase reporter assays (in words) [1]: high activity
EC50 ([1]; read-out: EC50 in the luciferase assay, 24 h compound treatment, re-evaluation of hit): ~2370 nM
